Source: ChEMBL document CHEMBL1121809, “Cyclic guanidines. 14. Imidazo[1,2-a]thienopyrimidin-2-one derivatives as blood platelet aggregation inhibitors” (J Med Chem, 1981)
Several values for one entry are separate records, joined by “and”; a condition that tells them apart may be missing. Equal entries are not always repeated.

Experiments:
Rattus norvegicus [1] = organism: Rattus norvegicus; assay: In vitro inhibition of ADP-induced blood platelet aggregation; assay type: functional
In short: (§1)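 Rat carotid citrated blood was spun at 230g for 7 min to give PRP, adjusted with PPP to about 5 × 10⁵ platelets/μL. Compound in saline or MeOH was added before 10 μM ADP in Tris-HCl/NaCl pH 7.4 with CaCl₂. Aggregation was read at 30 °C, 1100 rpm, as maximal ΔA. EC50 is the concentration giving 50% inhibition.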

Rattus norvegicus [2] = organism: Rattus norvegicus; assay: In vitro inhibition of collagen-induced blood platelet aggregation; assay type: functional
In short: (§2)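 Rat PRP (about 5 × 10⁵ platelets/μL) was preincubated with compound added in saline or MeOH. Aggregation was started with bovine tendon collagen suspension in Tris buffer (absorbance 0.270 at 420 nm; lag 2–3 min). Read at 30 °C, 1100 rpm, as initial maximal rate ΔA/min. EC50 is the concentration giving 50% inhibition.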

Rattus norvegicus [3] = assay: Effect on systolic blood pressure in rat after an oral dose at 50 mg/kg (6h after dose); assay type: functional, Artery
In short: (§3)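 Male Wistar-Imamichi rats, 250 g, were given the compound orally at (50 mg/7.5 mL)/kg as a suspension in 0.5% CMC or 0.5% Tween 80. Systolic pressure and heart rate were taken by tail-cuff after prewarming at 55–60 °C for 3 min, before dosing and at set times after. Five rats per group, mean ± SD. Pressure is reported as decrease and heart rate as percent change.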

Rattus norvegicus [4] = assay: Effect on systolic blood pressure in rat after an oral dose at 50 mg/kg (1h after dose); assay type: functional, Artery; in short: as §3
Rattus norvegicus [5] = assay: Effect of compound on systolic blood pressure in rat after an oral dose at 50 mg/kg (24h after dose); assay type: functional, Artery; in short: as §3
Rattus norvegicus [6] = assay: Effect on systolic blood pressure in rat after an oral dose at 50 mg/kg (3h after dose); assay type: functional, Artery; in short: as §3
Rattus norvegicus [7] = assay: Effect on systolic blood pressure in rat after an oral dose at 50 mg/kg (4h after dose); assay type: functional, Artery; in short: as §3
Rattus norvegicus [8] = assay: Effect on systolic blood pressure in rat after an oral dose at 50 mg/kg (5h after dose); assay type: functional, Artery; in short: as §3
Rattus norvegicus [9] = assay: Effect on heart rate in rat after an oral dose at 50 mg/kg; assay type: functional; in short: as §3
Rattus norvegicus [10] = assay: Ex vivo inhibition of ADP-induced blood platelet aggregation in rat was measured 2 hr after administration of vehical alone (delta A/min *10e 3); assay type: functional
Rattus norvegicus [11] = assay: Ex vivo inhibition of collagen-induced blood platelet aggregation in rat was measured 2 hr after administration of vehical alone; assay type: functional
In short: (§4)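 Overnight-fasted rats were dosed orally at (50 mg/10 mL)/kg in 0.5% Tween 80; controls got vehicle at 10 mL/kg. PRP was made from carotid citrated blood 2 h later under pentobarbital. Collagen suspension (absorbance 0.270 at 420 nm) drove aggregation at 30 °C, 1100 rpm. Read-out was the initial maximal rate of absorbance fall (ΔA/min). Inhibition percent is versus controls; 5–7 rats, mean ± SD.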

Rattus norvegicus [12] = assay: (§5) Ex vivo inhibition of collagen-induced blood platelet aggregation in rat was measured 2 hr after oral administration of 50 mg/kg; assay type: functional; in short: as §4
Rattus norvegicus [13] = assay: Effect of compound on heart rate in rat after an oral dose at 50 mg/kg (6h after dose); assay type: functional; in short: as §3
Rattus norvegicus [14] = assay: Effect on systolic blood pressure in rat after an oral dose at 50 mg/kg; assay type: functional, Artery; in short: as §3
Rattus norvegicus [15] = assay: Effect on heart rate in rat after an oral dose at 50 mg/kg (3h after dose); assay type: functional; in short: as §3
Rattus norvegicus [16] = assay: Effect on heart rate in rat after an oral dose at 50 mg/kg (4h after dose); assay type: functional; in short: as §3
Rattus norvegicus [17] = assay: Effect of compound on heart rate in rat after an oral dose at 50 mg/kg (5h after dose); assay type: functional; in short: as §3
Rattus norvegicus [18] = assay: Effect on heart rate in rat after an oral dose at 50 mg/kg (1h after dose); assay type: functional; in short: as §3
[19] = Inhibition of collagen-induced blood platelet aggregation in human; assay type: functional
In short: (§6)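 In vitro aggregation used human platelets. EC50 was estimated from inhibition at three to six compound concentrations and is the mean of two to three experiments.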

[20] = Inhibition ofADP-induced blood platelet aggregation in human; assay type: functional
In short: (§7)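 In vitro platelet aggregation test. EC50 was estimated from the inhibition rate at three to six compound concentrations and given as the mean of two to three experiments.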

Oryctolagus cuniculus = organism: Oryctolagus cuniculus; assay: Inhibition of serotonin/epinephrine-induced blood platelet aggregation in rabbit; assay type: functional; in short: as §7
Rattus norvegicus [21] = organism: Rattus norvegicus; assay: Inhibition of arachidonic acid-induced blood platelet aggregation in rat; assay type: functional
In short: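 Rat PRP was stimulated with arachidonic acid at 30 °C under stirring, with compound added before the agonist. EC50 was estimated from inhibition at three to six concentrations and is the mean of two to three experiments.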

Rattus norvegicus [22] = organism: Rattus norvegicus; assay: Inhibition of thrombin-induced blood platelet aggregation in rat; assay type: functional
In short: (§8)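 Rat PRP was prepared from citrated carotid blood of male Wistar-Imamichi rats (250 g) under pentobarbital anesthesia, spun at 230g for 7 min, and adjusted with PPP to about 5 × 10⁵ platelets/μL. Aggregation was read turbidimetrically at 30 °C with 1100 rpm stirring. Compound in saline or MeOH was added before the agonist. EC50 was estimated from inhibition at three to six concentrations, as the mean of two to three experiments.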

Rattus norvegicus [23] = assay: as §5; assay type: functional; in short: as §4
Rattus norvegicus [24] = assay: Effect of compound on heart rate in rat after an oral dose at 50 mg/kg (24h after dose); assay type: functional; in short: as §3
Rattus norvegicus [25] = assay: Effect of compound on heart rate in rat after an oral dose at 50 mg/kg (2h after dose); assay type: functional; in short: as §3
Rattus norvegicus [26] = assay: Effect of compound on heart rate in rat after an oral dose at 50 mg/kg/5h after dose); assay type: functional; in short: as §3
[27] = Inhibition of ADP-induced blood platelet aggregation in human; assay type: functional; in short: as §6
Rattus norvegicus [28] = assay: Effect of compound on systolic blood pressure in rat after an oral dose at 50 mg/kg (1h after dose); assay type: functional, Artery; in short: as §3
Rattus norvegicus [29] = organism: Rattus norvegicus; assay: Inhibition of collagen-induced blood platelet aggregation in rat; assay type: functional; in short: as §2
Rattus norvegicus [30] = assay: Inhibition of ADP-induced blood platelet aggregation in rat given compound at an oral dose of 50 mg/kg (delta A/min *10e 3); assay type: functional
Rattus norvegicus [31] = assay: Inhibition of collagen-induced blood platelet aggregation in rat was measured given compound at an oral dose of 50 mg/kg (delta A/min *10e 3); assay type: functional; in short: as §4
Rattus norvegicus [32] = assay: Inhibition of collagen-induced blood platelet aggregation in rat was measured given vehicle at an oral dose of 50 mg/kg (delta A/min *10e 3); assay type: functional; in short: as §4
Rattus norvegicus [33] = assay: Effect of compound on heart rate in rat after an oral dose at 50 mg/kg; assay type: functional; in short: as §3
Rattus norvegicus [34] = organism: Rattus norvegicus; assay: Inhibition of ADP-induced blood platelet aggregation in rat; assay type: functional; in short: as §1
Rattus norvegicus [35] = assay: Inhibition of ADP-induced blood platelet aggregation in rat given vehicle at an oral dose of 50 mg/kg (delta A/min *10e 3); assay type: functional
Rattus norvegicus [36] = organism: Rattus norvegicus; assay: Inhibition of thrombin-induced blood platelet aggregation in rat; Not mention; assay type: functional; in short: as §8
Rattus norvegicus [37] = assay: Effect of compound on heart rate in rat after an oral dose at 50 mg/kg (24h after dose); Not mention; assay type: functional, organism-based; set-up: dose 50 mg/kg; in short: as §3

| Compound | EC50 (Rattus norvegicus [1]) [nM] | EC50 (Rattus norvegicus [2]) [nM] | Decrease in blood pressure (Rattus norvegicus [3]) | Decrease in blood pressure (Rattus norvegicus [4]) | Decrease in blood pressure (Rattus norvegicus [5]) | Decrease in blood pressure (Rattus norvegicus [6]) | Decrease in blood pressure (Rattus norvegicus [7]) | Decrease in blood pressure (Rattus norvegicus [8]) | Initial heart rate (Rattus norvegicus [9]) [bts min-1] | Delta A/min (Rattus norvegicus [11]) | Delta A/min (Rattus norvegicus [12]) | Change in heart rate (Rattus norvegicus [13]) [%] | Initial blood pressure (Rattus norvegicus [14]) [mmHg] | Change in heart rate (Rattus norvegicus [15]) [%] | Change in heart rate (Rattus norvegicus [16]) [%] | Change in heart rate (Rattus norvegicus [17]) [%] | Change in heart rate (Rattus norvegicus [18]) [%] | EC50 [19] | EC50 [20] | EC50 (Oryctolagus cuniculus) [nM] | other results |
| --- | --- | --- | --- | --- | --- | --- | --- | --- | --- | --- | --- | --- | --- | --- | --- | --- | --- | --- | --- | --- | --- |
| O=C1CN2Cc3c(ccc(Cl)c3Cl)N=C2N1 [ANAGRELIDE] | 800 | 20 | 14 | 11 | 13 | 16 | 14 | 14 | 377 | 0.188 | 0.126 ΔA/min | 33 | 130 | 31 | 37 | 31 | 28 |  |  |  | Delta A/min (Rattus norvegicus [10]): 150 |
| Cc1cccc2c1CN1CC(=O)NC1=N2 | 5000 | 800 | 35 | 23 | 12 | 26 |  | 34 | 464 | 0.244 |  | 19 |  | 17 |  |  | 18 | 700 nM | 1700 nM and 10000 nM | 3000 | EC50 (Rattus norvegicus [21]): 500 nM; EC50 (Rattus norvegicus [22]): 3000 nM; Delta A/min (Rattus norvegicus [23]): 0.11 ΔA/min; Change in heart rate (Rattus norvegicus [24]; 50 mg/kg): 19% and -1%; Change in heart rate (Rattus norvegicus [25]): 20%; Change in heart rate (Rattus norvegicus [26]): 18% |
| Cl.O=C1CN2Cc3c(sc4c3CCCC4)N=C2N1 | 2000 | 70 | 6 |  | 4 | 8 | 8 | 9 | 467 |  |  |  | 122 | 8 | 12 | 9 | 4 | 1200 nM and 400 nM | 2200 nM | 3000 | EC50 [27]: 2200 nM; Decrease in blood pressure (Rattus norvegicus [28]): 4; EC50 (Rattus norvegicus [21]): 500 nM; EC50 (Rattus norvegicus [22]): 3000 nM; EC50 (Rattus norvegicus [29]): 70 nM; Delta A/min (Rattus norvegicus [30]): 141; Delta A/min (Rattus norvegicus [31]): 0; Delta A/min (Rattus norvegicus [32]): 156; Delta A/min (Rattus norvegicus [23]): 0; Change in heart rate (Rattus norvegicus [24]): -1%; Change in heart rate (Rattus norvegicus [33]): 9%; EC50 (Rattus norvegicus [34]): 2000 nM; Delta A/min (Rattus norvegicus [35]): 115 |
| CC1C(=O)NC2=Nc3sc4c(c3CN21)CCCC4.Cl (stereo not given) | 48000 | 600 |  | 24 |  | 14 | 11 | 4 | 440 | 0.18 | 0.002 ΔA/min |  | 128 | 2 | 4 | 4 | 5 |  |  |  | EC50 (Rattus norvegicus [36]): Not mention; Change in heart rate (Rattus norvegicus [37]): Not mention; EC50 (Rattus norvegicus [34]): 48000 nM |
